Assay results taken from ChEMBL document CHEMBL5143722, “Antimicrobial Peptides against Multidrug-Resistant Pseudomonas aeruginosa Biofilm from Cystic Fibrosis Patients” (J Med Chem, 2022).
The source made the active and inactive calls. No cut-off for these calls is given here.

Experiments:
[1] = system: Pseudomonas aeruginosa; assay: Antibiofilm activity against Pseudomonas aeruginosa PAO1 assessed as inhibition of biofilm formation at 1.56 uM incubated for 24 hrs by crystal violet staining based microtiter plate method; format: functional, organism-based
[2] = system: Pseudomonas aeruginosa; assay: Antibiofilm activity against Pseudomonas aeruginosa clinical isolate 46 assessed as inhibition of biofilm formation at MIC incubated for 24 hrs by crystal violet staining based microtiter plate method; format: functional, organism-based
Summary of the method: (§1)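 Washed overnight cultures in BM2 medium at 1 × 10^6 CFU/mL with 2-fold serial peptide dilutions in a U-bottom 96-well plate. Incubated 24 h at 37 °C without agitation. Unattached cells washed off, then 0.1% crystal violet stain read at 590 nm. No-bacteria blanks. Biomass expressed as % of untreated biofilm. At least three biological repeats.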

[3] = system: Pseudomonas aeruginosa; assay: Drug resistance in Pseudomonas aeruginosa clinical isolate 24 in BM2 medium assessed as fold change in MIC
[4] = system: Pseudomonas aeruginosa; assay: Antibiofilm activity against Pseudomonas aeruginosa clinical isolate 24 in artificial sputum medium at 25 uM incubated for 24 hrs by resazurin staining based microtiter plate method relative to control; format: functional
Summary of the method: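 Overnight cultures were washed, resuspended in BM2 to OD ~0.05, and diluted 1:100 into artificial sputum medium (pH 6.9). Biofilms grew 3 days at 37 °C with aerobic agitation in 24-well plates. Peptides (12.5–100 μM) were then added for 24 h with agitation. Biofilm was disrupted with cellulase for 1 h at 37 °C. Resazurin (0.02%) was added for 1–2 h, fluorescence read at ex 530/em 590 nm, and viability expressed as % of untreated wells.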

[5] = system: Pseudomonas aeruginosa; assay: Antibiofilm activity against Pseudomonas aeruginosa clinical isolate 99 assessed as inhibition of biofilm formation at MIC incubated for 24 hrs by crystal violet staining based microtiter plate method; format: functional, organism-based; summary of the method: as §1
[6] = system: Pseudomonas aeruginosa; assay: Antibiofilm activity against Pseudomonas aeruginosa clinical isolate 46 assessed as inhibition of biofilm formation at 1.56 uM incubated for 24 hrs by crystal violet staining based microtiter plate method; format: functional, organism-based; summary of the method: as §1
[7] = system: Pseudomonas aeruginosa; assay: Antibiofilm activity against Pseudomonas aeruginosa assessed as inhibition of biofilm formation at 0.5 times of MIC incubated for 24 hrs by crystal violet staining based microtiter plate method; format: functional, organism-based; summary of the method: as §1
[8] = system: Pseudomonas aeruginosa; assay: Antibiofilm activity against Pseudomonas aeruginosa clinical isolate 995 assessed as inhibition of biofilm formation at 1.56 uM incubated for 24 hrs by crystal violet staining based microtiter plate method; format: functional, organism-based; summary of the method: as §1
[9] = system: Pseudomonas aeruginosa; assay: Induction of biofilm degradation of Pseudomonas aeruginosa clinical isolate 82 derived from cystic fibrosis patient sputum at 1.56 to 50 uM by crystal violet based staining analysis; format: functional; details: dose 1.56-50 µM
Summary of the method: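 Biofilm grown from 1 × 10^6 CFU/mL in pooled CF patient sputum diluted 10-fold with BM2, static, 37 °C, 24 h. Unattached cells rinsed off, then serial peptide dilutions (1.56–50 μM) applied for 1 h. Washed and stained with 0.1% crystal violet, read at 590 nm. Reported as % of untreated biomass, with no-bacteria blanks.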

[10] = system: Pseudomonas aeruginosa; assay: Antibiofilm activity against Pseudomonas aeruginosa clinical isolate 25 assessed as inhibition of biofilm formation at MIC incubated for 24 hrs by crystal violet staining based microtiter plate method; format: functional, organism-based; summary of the method: as §1
[11] = system: Pseudomonas aeruginosa; assay: Antibiofilm activity against Pseudomonas aeruginosa clinical isolate 46 in artificial sputum medium at 50 uM incubated for 24 hrs by resazurin staining based microtiter plate method; format: functional, organism-based
Summary of the method: (§2)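 Washed overnight culture set to OD ~0.05 in BM2, diluted 1:100 into artificial sputum medium (pH 6.9) in 24-well plates. Grown 3 days aerobically at 37 °C with agitation. Peptides (12.5–100 μM) added for 24 h with agitation. Biofilm disrupted by cellulase for 1 h at 37 °C. Resazurin 0.02% for 1–2 h, fluorescence ex 530/em 590 nm; viability as % of untreated wells.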

[12] = system: Pseudomonas aeruginosa; assay: Drug resistance in Pseudomonas aeruginosa PAO1 in BM2 medium assessed as fold change in MIC
[13] = system: Pseudomonas aeruginosa; assay: Antibiofilm activity against Pseudomonas aeruginosa clinical isolate 995 assessed as inhibition of biofilm formation at MIC incubated for 24 hrs by crystal violet staining based microtiter plate method; format: functional, organism-based; summary of the method: as §1
[14] = system: Pseudomonas aeruginosa; assay: Antibiofilm activity against Pseudomonas aeruginosa clinical isolate 82 in artificial sputum medium at 100 uM incubated for 24 hrs by resazurin staining based microtiter plate method; format: functional, organism-based; summary of the method: as §2
[15] = system: Pseudomonas aeruginosa; assay: Antibiofilm activity against Pseudomonas aeruginosa clinical isolate 24 assessed as inhibition of biofilm formation at MIC incubated for 24 hrs by crystal violet staining based microtiter plate method; format: functional, organism-based; summary of the method: as §1
[16] = system: Pseudomonas aeruginosa; assay: Induction of biofilm degradation of Pseudomonas aeruginosa clinical isolate 59 at 12.5 uM incubated for 1 hr by crystal violet staining analysis
[17] = system: Pseudomonas aeruginosa; assay: Antibiofilm activity against Pseudomonas aeruginosa clinical isolate 24 assessed as inhibition of biofilm formation at 1.56 uM incubated for 24 hrs by crystal violet staining based microtiter plate method; format: functional, organism-based; summary of the method: as §1
[18] = system: Pseudomonas aeruginosa; assay: Antibiofilm activity against Pseudomonas aeruginosa clinical isolate 629 assessed as inhibition of biofilm formation at 1.56 uM incubated for 24 hrs by crystal violet staining based microtiter plate method; format: functional, organism-based; summary of the method: as §1
[19] = system: Pseudomonas aeruginosa; assay: Induction of biofilm degradation of Pseudomonas aeruginosa clinical isolate 59 at 50 uM incubated for 1 hr by crystal violet staining analysis relative to control; format: functional
Summary of the method: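 Inoculum of 1 × 10^6 CFU/mL was grown 24 h at 37 °C without agitation to form biofilm. Wells were rinsed of unattached bacteria and exposed for 1 h to serial peptide dilutions (1.56–50 μM). They were then washed, stained with 0.1% crystal violet, and read at 590 nm with no-bacteria blanks. Biomass is given as % of untreated biofilm.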

[20] = system: Pseudomonas aeruginosa; assay: Antibiofilm activity against Pseudomonas aeruginosa clinical isolate 82 in basal medium 2 at 12.5 to 100 uM incubated for 24 hrs by resazurin staining based microtiter plate method; format: functional, organism-based; details: dose 12.5-100 µM
[21] = system: Pseudomonas aeruginosa; assay: Antibiofilm activity against Pseudomonas aeruginosa clinical isolate 59 assessed as inhibition of biofilm formation at MIC incubated for 24 hrs by crystal violet staining based microtiter plate method; format: functional
Summary of the method: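 In BM2, bacteria at 1 × 10^6 CFU/mL were incubated with 2-fold serial peptide dilutions for 24 h at 37 °C without agitation. Unattached cells were washed off, and the remaining biofilm was stained with 0.1% crystal violet and read at OD590. Blanks had no bacteria. Biomass is given as % of untreated biofilm; at least three biological repeats.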

[22] = system: Pseudomonas aeruginosa; assay: Antibiofilm activity against Pseudomonas aeruginosa clinical isolate 24 in basal medium 2 at 12.5 to 100 uM incubated for 24 hrs by resazurin staining based microtiter plate method; format: functional, organism-based; details: dose 12.5-100 µM
[23] = system: Pseudomonas aeruginosa; assay: Antibiofilm activity against Pseudomonas aeruginosa PAO1 in basal medium 2 at 12.5 to 100 uM incubated for 24 hrs by resazurin staining based microtiter plate method; format: functional, organism-based; details: dose 12.5-100 µM
[24] = system: Pseudomonas aeruginosa; assay: Antibiofilm activity against Pseudomonas aeruginosa clinical isolate 46 in basal medium 2 at 12.5 to 100 uM incubated for 24 hrs by resazurin staining based microtiter plate method; format: functional, organism-based; details: dose 12.5-100 µM
[25] = system: Pseudomonas aeruginosa; assay: Induction of biofilm degradation of Pseudomonas aeruginosa clinical isolate 172 at sub MIC concentration incubated for 1 hr by crystal violet staining analysis; format: functional
Summary of the method: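 Bacteria at 1 × 10^6 CFU/mL in BM2 grown static at 37 °C for 24 h to form biofilm. Wells rinsed of unattached cells, then exposed for 1 h to serial peptide dilutions (1.56–50 μM). Washed, stained with 0.1% crystal violet, A590 read. Biomass given as % of untreated biofilm; no-bacteria wells as blanks. At least three biological repeats.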

| SMILES | inhibition [2] | fold change (FC) [3] | inhibition [5] | inhibition [10] | fold change (FC) [12] | inhibition [13] | inhibition [15] | Activity [19] [%] | Activity [20] | Activity [22] | Activity [23] | Activity [24] | further results |
| --- | --- | --- | --- | --- | --- | --- | --- | --- | --- | --- | --- | --- | --- |
| CC(C)C[C@H](NC(=O)[C@H](CC(C)C)NC(=O)[C@H](CCCCN)NC(=O)[C@H](CC(C)C)NC(=O)[C@H](CC(C)C)NC(=O)[C@H](CCCCN)NC(=O)[C@H](CCCCN)NC(=O)[C@H](CC(C)C)NC(=O)[C@H](CC(C)C)NC(=O)[C@H](CCCCN)NC(=O)[C@H](CCCCN)NC(=O)[C@H](CC(C)C)NC(=O)[C@H](CC(C)C)NC(=O)[C@H](CCCCN)NC(=O)[C@@H](N)CC(C)C)C(N)=O | Active | <20 | Active | Active | <20 | Active | Active | – | – | – | – | – | inhibition [1]: Active; Activity [4]: 41.24%; inhibition [6]: Active; inhibition [7]: Active; inhibition [8]: Active; Activity [9]: Active; Activity [11]: Active; Activity [14]: Active; Activity [16]: Active; inhibition [17]: Active; inhibition [18]: Active |
| CC[C@H](C)[C@H](NC(=O)[C@H](CCCCN)NC(=O)[C@H](CCC(=O)O)NC(=O)[C@H](CCCCN)NC(=O)[C@H](CO)NC(=O)[C@H](CCCCN)NC(=O)[C@H](CCCNC(=N)N)NC(=O)[C@H](Cc1ccccc1)NC(=O)[C@H](Cc1ccccc1)NC(=O)[C@H](CC(=O)O)NC(=O)CNC(=O)[C@H](CC(C)C)NC(=O)[C@@H](N)CC(C)C)C(=O)NCC(=O)N[C@@H](CCCCN)C(=O)N[C@@H](CCC(=O)O)C(=O)N[C@@H](Cc1ccccc1)C(=O)N[C@@H](CCCCN)C(=O)N[C@@H](CCCNC(=N)N)C(=O)N[C@H](C(=O)N[C@H](C(=O)N[C@@H](CCC(N)=O)C(=O)N[C@@H](CCCNC(=N)N)C(=O)N[C@H](C(=O)N[C@@H](CCCCN)C(=O)N[C@@H](CC(=O)O)C(=O)N[C@@H](Cc1ccccc1)C(=O)N[C@@H](CC(C)C)C(=O)N[C@@H](CCCNC(=N)N)C(=O)N[C@@H](CC(N)=O)C(=O)N[C@@H](CC(C)C)C(=O)N[C@H](C(=O)N1CCC[C@H]1C(=O)N[C@@H](CCCNC(=N)N)C(=O)N[C@H](C(=O)N[C@@H](CCC(=O)O)C(=O)N[C@@H](CO)C(N)=O)[C@@H](C)O)C(C)C)[C@@H](C)CC)C(C)C)[C@@H](C)CC | Active | <20 | Active | Active | <20 | Active | Active | 40 | Active | Active | Active | Active | inhibition (INH) [21]: 30% |
| CC(C)C[C@H](NC(=O)[C@H](CC(C)C)NC(=O)[C@H](CC(C)C)NC(=O)[C@H](CC(C)C)NC(=O)[C@H](CC(C)C)NC(=O)[C@H](CC(C)C)NC(=O)[C@H](CC(C)C)NC(=O)[C@H](CC(C)C)NC(=O)[C@H](CC(C)C)NC(=O)[C@H](CCCCN)NC(=O)[C@H](CCCCN)NC(=O)[C@@H](N)CCCCN)C(=O)N[C@@H](CCCCN)C(=O)N[C@@H](CCCCN)C(=O)N[C@@H](CCCCN)C(N)=O | – | – | – | – | – | – | – | 40 | Active | Active | Active | Active | Activity [25]: Active |
